The results in this text go back to ChEMBL document CHEMBL1139238, “Preparation of two sets of 5,6,7-trioxygenated dihydroflavonol derivatives as free radical scavengers and neuronal cell protectors to oxidative damage” (Bioorg Med Chem, 2009).

The source made the active and inactive calls. The calls are words filed in the database; no cut-off is given here.

For data set [1], the system named is PC-12. Description: Cytoprotective activity against H2O2-induced cell death in rat PC12 cells assessed as increase in cell viability at 8 ug/ml preincubated 2 hrs before H2O2 challenge measured after 4 hrs by MTT assay relative to control. It is filed as functional. In a few lines: (§1)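 PC12 cells from Shanghai Institute of Cell Biology, grown at 37 °C in 5% CO2 in high-glucose DMEM with 10% heat-inactivated calf serum and penicillin/streptomycin. Cells seeded at 6×10^3/well and used 36 h later. Compound in DMSO diluted in medium, 2 h pretreatment, then 500 µM H2O2 (final) for 4 h. MTT (5 mg/mL) for 3 h, formazan dissolved in DMSO, read at 570 nm. Gain is %OD(drug)/OD(normal) minus %OD(DMSO)/OD(normal).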

Data set [2] addresses Xanthine dehydrogenase/oxidase (Rattus norvegicus) (UniProt P22985). Description: Inhibition of xanthine oxidase assessed as formation of formazan after 2 hrs by spectrophotometry. Also noted: concentration or dose not given beside the values.
The subject of data set [3] is PC-12. In words: Cytoprotective activity against H2O2-induced cell death in rat PC12 cells assessed as increase in cell viability at 16 ug/ml preincubated 2 hrs before H2O2 challenge measured after 4 hrs by MTT assay relative to control. It is filed as functional. In short, it runs like this:
as §1

In data set [4] the test system is PC-12. Description: Cytoprotective activity against H2O2-induced cell death in rat PC12 cells assessed as increase in cell viability at 32 ug/ml preincubated 2 hrs before H2O2 challenge measured after 4 hrs by MTT assay relative to control. It is filed as functional. In short, it runs like this:
as §1

Data set [5] has as its system Liver. Description: tissue or blood. The conditions noted are these: Rattus norvegicus, 1 h.
Data set [6] in a line: Antioxidant activity assessed as superoxide radical scavenging activity by spectrophotometry. The class given is functional. In a few lines: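 Superoxide generated by NADH (78 μM), nitroblue tetrazolium (50 μM) and phenazine methosulfate (5 μM) in 16 mM Tris–HCl, pH 8.0, with compounds at various concentrations. Read at 560 nm after 5 min at room temperature. Blanks lack phenazine methosulfate; quercetin and vitamin C are references.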

Data set [7] deals with Radical scavenging activity. Description: Antioxidant activity assessed as DPPH free radical scavenging activity by spectrophotometry. It is filed as functional. In short, it runs like this: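 DPPH (0.4 mg/mL) in methanol mixed with compounds (DMSO solutions) at various concentrations. Incubated 30 min at 37 °C, absorbance read at 517 nm. Methanolic DPPH alone serves as control; quercetin and vitamin C are the reference scavengers.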
Background: DPPH is a stable violet radical that fades when it is reduced.

For data set [8], the target named is Xanthine dehydrogenase/oxidase (Rattus norvegicus) (UniProt P22985). In words: Inhibition of xanthine oxidase assessed as formation of formazan at 16 ug/ml after 2 hrs by spectrophotometry.
For data set [9], the system named is PC-12. In words: Cytoprotective activity against H2O2-induced cell death in rat PC12 cells assessed as increase in cell viability preincubated 2 hrs before H2O2 challenge measured after 4 hrs by MTT assay. It is filed as functional, cell-based.
Data set [10] concerns Liver. Description: Antioxidant activity against FeSO4-induced lipid peroxidation in rat liver homogenate assessed as inhibition of malondialdehyde release at 6 to 100 uM after 1 hr by thiobarbituric acid assay relative quercetin. It is filed as functional, tissue-based. In a few lines: (§2)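 Rat (Sprague-Dawley) liver homogenate in ice-cold PBS; peroxidation driven by FeSO4 (4 μM) plus vitamin C (50 μM). Compounds at 0.1–100 μM, 37 °C for 1 h in capped tubes. Then 20% TCA for 30 min at room temperature, followed by 0.1 M HCl and 1% TBA at 99 °C for 1 h. After centrifugation, MDA read at 532 nm. Quercetin is the standard; n = 3, means ± SD.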

Data set [11] concerns Liver. In words: Antioxidant activity against FeSO4-induced lipid peroxidation in rat liver homogenate assessed as inhibition of malondialdehyde release at < 5 uM after 1 hr by thiobarbituric acid assay relative quercetin. It is filed as functional, tissue-based. In short, it runs like this: as §2

Chain of Xanthine dehydrogenase/oxidase (Rattus norvegicus) (P22985 whole entry, looked up): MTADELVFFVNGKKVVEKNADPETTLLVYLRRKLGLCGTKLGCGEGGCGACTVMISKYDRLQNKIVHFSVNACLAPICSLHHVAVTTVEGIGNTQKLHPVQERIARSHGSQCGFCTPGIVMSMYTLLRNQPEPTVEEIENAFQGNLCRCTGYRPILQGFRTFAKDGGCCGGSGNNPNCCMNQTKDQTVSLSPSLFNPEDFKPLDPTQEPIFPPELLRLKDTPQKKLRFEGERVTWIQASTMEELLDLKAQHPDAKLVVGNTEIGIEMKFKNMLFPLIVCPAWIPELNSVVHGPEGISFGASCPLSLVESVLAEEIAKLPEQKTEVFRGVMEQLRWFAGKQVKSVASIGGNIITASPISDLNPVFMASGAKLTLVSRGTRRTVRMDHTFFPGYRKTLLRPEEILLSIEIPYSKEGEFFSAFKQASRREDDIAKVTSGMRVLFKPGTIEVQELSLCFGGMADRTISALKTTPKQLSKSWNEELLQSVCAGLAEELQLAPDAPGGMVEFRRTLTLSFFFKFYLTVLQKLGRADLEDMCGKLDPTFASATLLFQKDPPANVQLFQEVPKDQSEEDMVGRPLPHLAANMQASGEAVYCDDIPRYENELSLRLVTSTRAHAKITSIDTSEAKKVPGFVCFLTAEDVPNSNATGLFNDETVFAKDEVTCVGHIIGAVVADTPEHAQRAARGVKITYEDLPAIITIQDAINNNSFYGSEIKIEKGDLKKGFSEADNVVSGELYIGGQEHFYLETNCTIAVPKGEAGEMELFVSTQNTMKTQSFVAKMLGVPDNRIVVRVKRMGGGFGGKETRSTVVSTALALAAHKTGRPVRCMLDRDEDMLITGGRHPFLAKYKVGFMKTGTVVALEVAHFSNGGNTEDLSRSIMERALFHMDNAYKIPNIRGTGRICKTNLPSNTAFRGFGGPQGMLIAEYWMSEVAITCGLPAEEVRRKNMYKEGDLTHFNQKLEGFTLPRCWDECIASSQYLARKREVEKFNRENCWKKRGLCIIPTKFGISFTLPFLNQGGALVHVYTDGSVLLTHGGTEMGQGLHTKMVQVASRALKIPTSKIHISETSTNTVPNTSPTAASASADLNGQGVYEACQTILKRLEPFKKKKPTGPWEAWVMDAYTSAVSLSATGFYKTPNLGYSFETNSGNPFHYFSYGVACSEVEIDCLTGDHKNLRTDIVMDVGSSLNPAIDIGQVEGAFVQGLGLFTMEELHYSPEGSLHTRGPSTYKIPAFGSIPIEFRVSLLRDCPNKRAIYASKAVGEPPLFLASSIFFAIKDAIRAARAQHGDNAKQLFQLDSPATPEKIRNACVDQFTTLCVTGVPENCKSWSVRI

Turning to `COc1ccc([C@@H]2Oc3cc(OC)c(OC)c(OC)c3C(=O)[C@@H]2O)cc1` (racemic), the Activity turned out to be 0.6% with PC-12 [1], 24.9% in [2], 3.4% in the data set with PC-12 [3] and 2.1% in the data set with PC-12 [4].

Consider `COc1cc2c(c(OC)c1OC)C(=O)[C@H](O)[C@H](c1ccccc1O)O2` (racemic), for which half-maximal inhibition with Liver [5] (IC50) required 26.7 µM. For the same molecule, the figures for the EC50 in [6] and in data set [7] were 164 µM and 82.4 µM, respectively.

`COc1cc([C@@H]2Oc3cc(OC)c(OC)c(OC)c3C(=O)[C@@H]2O)cc(OC)c1O` (racemic): inhibition with Liver [5] was half-maximal at 10.4 µM (IC50). Also, the EC50 – broadly, the concentration that produces a half-maximal response – in [6] is 55.5 µM; in data set [7] it was 54.1 µM.

For `COc1cc2c(c(OC)c1OC)C(=O)[C@H](O)[C@@H](c1ccc(O)c(O)c1)O2` (racemic), the values for the concentration for half-maximal inhibition (IC50) (in the data set on Liver [5]; in data set [8]) were 10.4 µM and 96.7 µM, respectively. Moreover, the EC50 in data set [6] is 100 µM; with PC-12 [9] it was 33.1 µM; in data set [7], 7.3 µM. Besides, the Activity in the data set on PC-12 [1] was found to be 40.5%; in data set [2], 58.9%; in the data set with PC-12 [3], 56.1%; in the data set on PC-12 [4], 74.5%.

As for `COc1cc([C@@H]2Oc3cc(OC)c(OC)c(OC)c3C(=O)[C@@H]2O)cc(OC)c1OC` (racemic), half-maximal inhibition in the data set on Liver [5] (IC50) was put at 19.6 µM. Further, the Activity with PC-12 [1] was found to be 2.1%; in data set [2], 28.9%; in the data set with PC-12 [3], 9.2%; in the data set on PC-12 [4], 15.1%.

Regarding `COc1ccc([C@H]2Oc3cc(OC)c(O)c(OC)c3C(=O)[C@@H]2O)cc1` (racemic), in the data set on Liver [5], 11.9 µM corresponded to half-maximal inhibition (IC50). Besides, the Activity in the data set on PC-12 [1] is 19.5%; in [2] it was 21.1%; in the data set on PC-12 [3], 37.2%; with PC-12 [4] it was 53.6%. For the same molecule, the EC50 in the data set on PC-12 [9] stood at 82.4 µM; in [7], 94.9 µM.

For the molecule `COc1cc2c(c(OC)c1O)C(=O)[C@H](O)[C@H](c1ccc3c(c1)OCO3)O2` (racemic), the IC50 (as a rule, the concentration needed to halve the response being measured) in the data set on Liver [5] was determined as 6.4 µM. For the same molecule, the concentration for a half-maximal effect (EC50) is 93.6 µM in data set [6] and 18.4 µM in [7]. Further, the Activity with PC-12 [1] worked out at 0.1%; in data set [2], 12.5%; in the data set on PC-12 [3] it was 0.3%; in the data set on PC-12 [4], 0.5%.

For the molecule `COc1ccc([C@@H]2Oc3cc(OC)c(O)c(OC)c3C(=O)[C@@H]2O)cc1OC` (racemic), the EC50 in [6] amounted to 50 µM; in [7], 35.9 µM. Further, the Activity was found to be 2.9% in the data set with PC-12 [1], 74.3% in data set [2], 19.8% with PC-12 [3] and 22% in the data set with PC-12 [4]. In addition, the IC50 in [8] came out at 16 µM.

Take `COc1cc2c(c(OC)c1OC)C(=O)[C@H](O)[C@@H](c1ccc(O)cc1)O2` (racemic): the Activity in the data set on PC-12 [1] is given as -1.4%; in data set [2], 0.2%; with PC-12 [3], 5.1%; with PC-12 [4], 17.1%.

Take `COc1cc2c(c(OC)c1OC)C(=O)[C@H](O)[C@H](c1ccc3c(c1)OCO3)O2` (racemic): the EC50 in [6] stood at 80.3 µM. Also, the Activity with PC-12 [1] is 1.4%; in data set [2] it was 0.8%; in the data set on PC-12 [3], 5.4%; with PC-12 [4] it was 4.5%.

Take `COc1ccc([C@@H]2Oc3cc(OC)c(OC)c(OC)c3C(=O)[C@@H]2O)cc1OC` (racemic): the IC50 in the data set on Liver [5] was found to be 28.6 µM. Besides, the Activity in the data set on PC-12 [1] is reported as -2.5%; in [2] it was 46.6%; in the data set with PC-12 [3] it was 1.9%; in the data set with PC-12 [4], 2.4%.

`COc1ccc([C@H]2Oc3cc(OC)c(OC)c(OC)c3C(=O)[C@@H]2O)cc1O` (racemic): the EC50 was found to be 112 µM in data set [6] and 124 µM in [7].

In the case of `COc1cc2c(c(OC)c1O)C(=O)[C@H](O)[C@@H](c1ccc(O)cc1)O2` (racemic), the Activity is -3.8% in the data set with PC-12 [1], 19.8% in data set [2], 13.4% with PC-12 [3] and 19.1% in the data set on PC-12 [4]. The EC50 in data set [7] worked out at 35.3 µM.

Consider `COc1cc([C@@H]2Oc3cc(OC)c(O)c(OC)c3C(=O)[C@@H]2O)ccc1O` (racemic), for which half-maximal inhibition in the data set on Liver [5] (IC50) was put at 1.9 µM. Further, the EC50 in [6] was 97.2 µM; in data set [7], 42.8 µM. The Activity is -0.2% in the data set on PC-12 [1], 15.4% in [2], 0.5% in the data set with PC-12 [3] and 1.6% with PC-12 [4].

In the data set with Liver [5], `COc1cc([C@H]2Oc3cc(OC)c(OC)c(OC)c3C(=O)[C@@H]2O)ccc1O` (racemic) displayed an IC50 of 5.5 µM. Further, in the data set with Liver [10], the outcome was Active. Moreover, the EC50 in [6] came out at 97.1 µM; in data set [7] it was 27.8 µM. Besides, in the data set on Liver [11], the result was inactive.

In the case of `O=C1O[C@H]([C@@H](O)CO)C(O)=C1O` [ASCORBIC ACID], the concentration for a half-maximal effect (EC50) was determined as 256 µM in [6] and 154 µM in [7].

In the data set with Liver [5], `O=c1c(O)c(-c2ccc(O)c(O)c2)oc2cc(O)cc(O)c12` [QUERCETIN] came in with a half-maximal inhibitory concentration (IC50) of 6 µM. Also, the EC50 in data set [6] was 40.6 µM; in the data set on PC-12 [9] it was 68.3 µM; in data set [7], 5.5 µM. The Activity was 28.9% in the data set with PC-12 [1], 42.6% with PC-12 [3] and 61.7% with PC-12 [4].
